# Screening results as filed in PubChem.
# FGF22 binding – FGF22 (human) thermal shift binding. recombinant FGF22 thermal shift, SYPRO orange fluorescence; percent of sucrose octasulfate shift, DMSO zero. activity (Tm shift, normalised), % at 9.99 µM. 340,000 compounds, 1.5% hits. AID 651658;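 active = mean Tm shift, scaled 0 neutral to 100 positive control, at about 1.3% or above, every replicate too, limit read from the data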
# PDI turbidity – inhibitors of human protein disulfide isomerase; AID 588391; inhibition, % at 10 µM; P07237; 350,000 compounds, 0.052% hits; PDI insulin aggregation turbidity, A650, 90 min;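 active = mean inhibition across replicates of 30% or more, whatever share of single replicates reach that level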
# Target sequence (P07237 whole entry, looked up): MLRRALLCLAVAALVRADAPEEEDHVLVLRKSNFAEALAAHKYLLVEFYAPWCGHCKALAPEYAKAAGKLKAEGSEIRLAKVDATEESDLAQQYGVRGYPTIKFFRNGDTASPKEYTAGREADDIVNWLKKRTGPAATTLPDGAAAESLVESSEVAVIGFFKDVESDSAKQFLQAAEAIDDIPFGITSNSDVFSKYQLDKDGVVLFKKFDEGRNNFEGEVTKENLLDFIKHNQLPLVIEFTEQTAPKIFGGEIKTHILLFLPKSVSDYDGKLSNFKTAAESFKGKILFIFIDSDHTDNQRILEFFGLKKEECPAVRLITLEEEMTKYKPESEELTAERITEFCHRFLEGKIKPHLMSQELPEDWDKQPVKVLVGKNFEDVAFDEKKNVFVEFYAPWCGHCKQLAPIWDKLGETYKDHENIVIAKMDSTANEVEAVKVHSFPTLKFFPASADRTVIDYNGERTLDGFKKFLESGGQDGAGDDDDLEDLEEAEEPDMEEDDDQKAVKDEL
# ARNT-TACC3 inh – disruptors of human ARNT/TACC3 interaction | Q9Y6A5 | 390,000 compounds, 0.66% hits | AlphaScreen His-ARNT PAS-B/GST-TACC3 binding, luminescence; TACC3 fragment carries E629A point mutation | inhibition, % at 9.99 µM | AID 623870;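 active = mean inhibition of replicates at least 50% and at least half of replicates each reaching 50%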;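 note: 0% = complete ARNT plus TACC3 wells and 100% = ARNT alone without TACC3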
# MLL AF4-AF9 inh – inhibitors of human MLL-AF4/AF9 interaction; P42568; AlphaScreen, biotin-AF4 peptide binding to FLAG-AF9; inhibition, % at 10 µM; 350,000 compounds, 0.47% hits; AID 651704;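 active = every replicate reaching a set inhibition limit, whatever the replicate mean, cut at about 25% in these data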;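 note: 0% = plate neutral control median and 100% = total signal loss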
# FN deposit inh – fibronectin deposition inhibition; inhibition, % at 12.6 µM; 350,000 compounds, 0.086% hits; AH1F fibroblasts, Alexa488-fibronectin deposition fluorescence, overnight; AID 743247;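 active = mean inhibition across replicates of 30% or more, regardless of how many single replicates reach that level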;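 note: positive control wells lacked labelled fibronectin entirely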
#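 Material: AH1F fibroblasts assembling fluorescent fibronectin matrix; amount: 10000 AH1F cells/well; medium: DMEM, 2% serum; reagent: Alexa488-fibronectin, 24 nM final in well; dosing: single compound dose, delivered by pin transfer; incubation: 1 h adhesion, overnight exposure; detection: fluorescence after three HBSS washes, excitation 485 nm, emission 525 nm; measure: fibronectin deposition inhibition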
# ERp5 inh – ERp5 (human) disulfide isomerase inhibition | Q15084 | ERp5 insulin aggregation, absorbance 650 nm, 90 min | inhibition, % at 9.99 µM | 350,000 compounds, 0.05% hits;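 active = mean replicate inhibition above about 25%, with every replicate also reaching it, limit read from the data, passing the limit was not always enough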
# * hit, by the source's call; / = no result given; + = active, no number. Shown are actives, neighbours in structure and some others; about 2.1% of the full set was active somewhere.
SMILES,FGF22 binding,PDI turbidity,ARNT-TACC3 inh,MLL AF4-AF9 inh,FN deposit inh,ERp5 inh
CC(=O)N(C)C[C@@H]1Oc2cc(-c3ccc(C#N)cc3)ccc2S(=O)(=O)N([C@H](C)CO)C[C@@H]1C,-1,/,+,-1,0,0
O=C(Cn1nc(CNc2ccc(Cl)cc2)[n+]2c1CCCCC2)c1ccc(Br)cc1,/,6,9,/,-7,/
Cc1cc(C)c(C#N)c(SCCN2CCCCC2)n1,0,0,-3,-2,1,0
COc1ccc(C2C(C(C)=O)=C(O)C(=O)N2CCCn2ccnc2)cc1OC (stereo not given),/,-5,6,/,/,/
CC(C)(C)CC(C)(C)N=C1Nc2cc(Cl)c(Cl)cc2NC12C[C@H]1CCC(=O)N3CC[C@@H](C2)[C@@H]13 (stereo not given in full),0,5,4,8,-3,1
O=C(CCCN1C(=O)c2ccccc2C1=O)NCCCN1CCOCC1,/,-2,2,/,4,/
C[C@H](CO)N1C[C@H](C)[C@H](CN(C)C(=O)c2cccc(F)c2)Oc2ncc(-c3ccccc3)cc2C1=O,/,/,/,/,34*,/
CCCNC(=O)N1CC2(CN(Cc3ccc(OC)cc3)C2)c2c(n(C)c3cc(OC)ccc23)[C@H]1CO,0,/,/,36*,/,/
Cc1cccc(NC(=S)NC23CN4CN(CN(C4)C2)C3)c1C,44*,4,-1,-1,-8,1
O=C(OCc1cc([N+](=O)[O-])cc2c1OCOC2)c1ccccn1,43*,-2,4,-2,-7,0
CCC(=O)Nc1ccc2c(c1)C(=O)N(C)[C@@H]1CC[C@@H](CC(=O)N3CCCCC3)O[C@@H]1CO2,0,/,-5,2,-4,13
O=C(Nc1ccc(Cl)cc1)Nc1cnccn1,/,-1,2,/,-4,/
COc1ccc2oc(=N)c(C(=O)Nc3ccc(C)cc3)cc2c1,0,2,0,2,-5,2
Cc1cccc(-c2ccccc2[C@H]2[C@@H](C#N)N(c3ncc(-c4ccccc4)s3)[C@@H]2CO)c1,0,/,/,1,5,1
C[C@@H]1CN([C@H](C)CO)C(=O)c2cc(C#CCN(C)C)cnc2O[C@H]1CN(C)Cc1ccc(-c2ccccc2)cc1,0,/,8,27*,/,1
C[C@@H]1CN([C@H](C)CO)C(=O)c2cc(NS(=O)(=O)c3ccc(F)cc3)ccc2O[C@@H](C)CCCCO[C@@H]1CN(C)S(=O)(=O)c1ccccc1,0,/,-6,-3,1,0
Cn1c(=O)n(Cc2ccccc2F)c(=O)c2c1nc1n2CCN1Cc1ccco1,43*,-3,2,0,1,2
CCOC(=O)Cc1csc(NC(=O)CCc2ccccc2)n1,0,-3,7,-1,2,4
C[C@H](CO)N1C[C@H](C)[C@H](CN(C)S(C)(=O)=O)Oc2c(NC(=O)c3cnccn3)cccc2C1=O,0,/,-2,-7,/,-5
CN(C)/C=C(/C(=O)c1ccc(Cl)cc1)S(C)(=O)=O,0,0,-1,-9,0,-2
C[C@H](CO)N1C[C@H](C)[C@H](CN(C)CC2CCCCC2)Oc2c(NS(=O)(=O)c3ccc(Cl)cc3)cccc2C1=O,-1,/,-12,0,4,2
Cc1ccc(S(=O)(=O)Nc2ccc3c(c2)C(=O)N([C@H](C)CO)C[C@H](C)[C@H](CN(C)CC2CCCCC2)OCCCC[C@H](C)O3)cc1,0,/,7,-13,/,-2
COc1ccc(-c2c(C)nn3c(-c4ccccc4)cc(C)nc23)cc1,0,/,9,27*,/,4
Oc1cccc(Nc2c3ccccc3nc3ccccc23)c1,-1,10,8,0,-3,-5
c1ccn2cc(-c3ccc4c(c3)OCCO4)nc2c1,43*,-5,4,1,-7,0
SMILES,FGF22 binding,PDI turbidity,ARNT-TACC3 inh,MLL AF4-AF9 inh,FN deposit inh,ERp5 inh
c1ccc(-c2nc(N3CCCCCC3)c3ccccc3n2)nc1,/,-1,76*,/,/,/
CC[C@H](C)[C@H](NC(N)=O)C(=O)NCCc1ccc(OC)cc1,0,-1,-1,1,-3,1
CC1(C)SC(=S)N(/N=C/c2ccccc2O)C1N(O)C(=O)Nc1ccccc1 (stereo not given),-1,1,48*,4,8,9
O=C(c1ccccn1)N1CC2(C1)[C@H](c1ccccc1)[C@H](CO)N2C(=O)CC1CC1,0,/,/,-1,/,4
CC(C)(C)N1CC(C(=O)Nc2ccc(C(N)=O)cc2)CC1=O (stereo not given),44*,-5,/,1,7,5
Cc1ccc(NC(=O)CN2C(=O)S/C(=C/c3ccc(-c4cccc(C(=O)O)c4)o3)C2=O)cc1,43*,-3,-2,2,4,8
CN(C)CC#Cc1ccc([C@@H]2[C@@H](CO)N3C(=O)CN(C(=O)c4cccnc4)C[C@H]23)cc1,/,/,/,2,/,3
CC(C)N(C(=O)Cn1cc(SCC(=O)NCc2ccco2)c2ccccc21)C(C)C,1.7*,-2,-1,1,6,-5
COc1ccc(CC(=O)NNC(=O)c2ccc(Br)s2)cc1OC,43*,-10,-8,-2,0,2
COc1ccc2c3c([nH]c2c1)[C@@H](CO)N(S(C)(=O)=O)CC31CN(C(=O)Cc2cccnc2)C1,/,/,/,-6,-11,/
C[C@@H]1CCCCO[C@H](CN(C)Cc2ccccc2)[C@@H](C)CN([C@@H](C)CO)C(=O)c2cc(NC(=O)Nc3ccc4c(c3)OCO4)ccc2O1,-1,/,19,37*,1,9
COc1ccc(S(=O)(=O)N2CCCOC2CNC(=O)C(=O)NCCc2ccco2)cc1OC (stereo not given),0,-5,-2,4,3,7
Cc1ccc(C(=O)N/C(=C\c2ccc(-c3ccc(Br)cc3)o2)C(=O)NCCCN(C)C)cc1,0,9,11,25*,-2,6
CC(=O)C1=C(O)C(=O)N(CCCn2ccnc2)C1c1ccc(Br)cc1 (stereo not given),43*,3,3,1,-1,-1
O=C(Nc1ccccc1F)C(=Cc1sc(N2CCOCC2)nc1-c1ccccc1)C(=O)Nc1ccccc1F,44*,5,-9,-1,-4,-7
COc1ccc(C(CNC(=O)c2cccc(S(=O)(=O)N3CCc4ccccc43)c2)N(C)C)cc1 (stereo not given),43*,3,6,5,-3,4
CNC[C@@H]1Oc2c(cccc2N(C)C)C(=O)N(C)C[C@@H]1C,/,/,/,/,3,/
Cc1cc(Nc2ccc(Br)cc2)n2nc(C)nc2n1,0,/,11*,0,-5,-4
C[C@@H]1CN([C@@H](C)CO)C(=O)Cc2cc(NC(=O)Nc3cccc4ccccc34)ccc2O[C@@H]1CN(C)Cc1ccc(C(=O)O)cc1,0,/,+,2,13,2
